≈ marks a conversion by molar mass, not a printed value. *1 amine or outer side, *2 acyl side, *3 side chain or, on linkers, in order; H or OH if unused. Where a SMILES comes first, the peptide text is derived from it. Bridges are numbered along the chain shown (N, C = ends). [ ]: non-standard residue; d: D form. The star is where a group is joined. pTerphenylCO(4''-OnC5H11) = CCCCCOc1ccc(-c2ccc(-c3ccc(C(=O)*)cc3)cc2)cc1; Orn(4R-OH,5R-OH) = O=C([C@H](C[C@@H](O)[C@@H](O)N[*:3])N[*:1])[*:2]; hTyr(3S-OH,4S-OH) = N[C@H](C(=O)O)[C@H](O)[C@@H](O)c1ccc(O)cc1; Pro(3S-OH,4S-Me) = C[C@H]1CN[C@H](C(=O)O)[C@H]1O; Hyp = O=C(O)[C@@H]1C[C@@H](O)CN1
Tests used:
Type in all cases: functional
Candida albicans [1] = experiment: Antifungal activity against Candida albicans NCPF6525 after 24 hrs by EUCAST test
In short: (§1)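 EUCAST broth microdilution with aqueous doubling dilutions of drug. Inoculum grown overnight at 30°C in NGY, then added to MOPS-buffered RPMI 1640 with 2% glucose at an initial 10^5 yeasts/ml. Incubated 35°C for 24 h. MICs taken from triplicate spectrophotometric dose-response data as 50% and 80% growth-reduction endpoints.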

Candida albicans [2] = experiment: Antifungal activity against Candida albicans T28 after 24 hrs by CLSI M27-A test
In short: (§2)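 CLSI M27-A broth microdilution with aqueous doubling dilutions of drug. Inoculum grown overnight at 30°C in NGY medium, then added to MOPS-buffered RPMI 1640 at an initial 10^3 yeasts/ml. Incubated 35°C for 24 h. MIC read visually as the lowest concentration giving a marked decrease in visible growth; paradoxical or trailing growth noted.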

Candida albicans [3] = experiment: Antifungal activity against Candida albicans T28 after 24 hrs by EUCAST test; in short: as §1
Candida albicans [4] = experiment: Antifungal activity against Candida albicans T32 after 24 hrs by EUCAST test; in short: as §1
Candida albicans [5] = experiment: Antifungal activity against Candida albicans SC5314 after 24 hrs by CLSI M27-A test; conditions: SC5314, 24 h; in short: as §2
Candida albicans [6] = experiment: Antifungal activity against Candida albicans SCS140136P after 24 hrs by CLSI M27-A test; in short: as §2
Candida albicans [7] = experiment: Antifungal activity against Candida albicans SCS140136P after 24 hrs by EUCAST test; in short: as §1
Candida albicans [8] = experiment: Antifungal activity against Candida albicans SCS67023C after 24 hrs by CLSI M27-A test; in short: as §2
Candida albicans [9] = experiment: Antifungal activity against Candida albicans SCS67023C after 24 hrs by EUCAST test; in short: as §1
Candida albicans [10] = experiment: Antifungal activity against Candida albicans SCS68858 after 24 hrs by CLSI M27-A test; in short: as §2
Candida albicans [11] = experiment: Antifungal activity against Candida albicans SCS68858 after 24 hrs by EUCAST test; in short: as §1
Candida albicans [12] = experiment: Antifungal activity against Candida albicans AM2003/0083 after 24 hrs by CLSI M27-A test; in short: as §2
Candida albicans [13] = experiment: Antifungal activity against Candida albicans AM2003/0083 after 24 hrs by EUCAST test; in short: as §1
Candida albicans [14] = experiment: Antifungal activity against Candida albicans B06-341 after 24 hrs by CLSI M27-A test; in short: as §2
Candida albicans [15] = experiment: Antifungal activity against Candida albicans B06-341 after 24 hrs by EUCAST test; in short: as §1
Candida albicans [16] = experiment: Antifungal activity against Candida albicans HK04M102095 after 24 hrs by CLSI M27-A test; in short: as §2
Candida albicans [17] = experiment: Antifungal activity against Candida albicans JIMS101103 after 24 hrs by EUCAST test; in short: as §1
Candida albicans [18] = experiment: Antifungal activity against Candida albicans JIMS132203 after 24 hrs by CLSI M27-A test; in short: as §2
Candida albicans [19] = experiment: Antifungal activity against Candida albicans JIMS146204 after 24 hrs by CLSI M27-A test; in short: as §2
Candida albicans [20] = experiment: Antifungal activity against Candida albicans JIMS146204 after 24 hrs by EUCAST test; in short: as §1
Candida albicans [21] = experiment: Antifungal activity against Candida albicans NCPF6525 after 24 hrs by CLSI M27-A test; in short: as §2
Candida albicans [22] = experiment: Antifungal activity against Candida albicans NR3 after 24 hrs by CLSI M27-A test; in short: as §2
Candida albicans [23] = experiment: Antifungal activity against Candida albicans T25 after 24 hrs by CLSI M27-A test; in short: as §2
Candida albicans [24] = experiment: Antifungal activity against Candida albicans T25 after 24 hrs by EUCAST test; in short: as §1
Candida albicans [25] = experiment: Antifungal activity against Candida albicans T26 after 24 hrs by CLSI M27-A test; in short: as §2
Candida albicans [26] = experiment: Antifungal activity against Candida albicans Y109 after 24 hrs by CLSI M27-A test; in short: as §2
Candida dubliniensis [27] = experiment: Antifungal activity against Candida dubliniensis 75/043 after 24 hrs by EUCAST test; in short: as §1
Candida dubliniensis [28] = experiment: Antifungal activity against Candida dubliniensis 910Aa after 24 hrs by EUCAST test; in short: as §1
Candida dubliniensis [29] = experiment: Antifungal activity against Candida dubliniensis AMCC after 24 hrs by CLSI M27-A test; in short: as §2
Candida dubliniensis [30] = experiment: Antifungal activity against Candida dubliniensis AMCC after 24 hrs by EUCAST test; in short: as §1
Candida dubliniensis [31] = experiment: Antifungal activity against Candida dubliniensis Leic952 after 24 hrs by CLSI M27-A test
In short: (§3)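 Broth microdilution with echinocandins as aqueous doubling dilutions. Yeasts were grown overnight at 30°C in NGY and seeded at 10^3 yeasts/ml initial concentration in MOPS-buffered RPMI 1640, then incubated at 35°C for 24 h. The MIC was read visually as the lowest concentration giving a marked decrease in visible growth; paradoxical or trailing growth was noted.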

Candida dubliniensis [32] = experiment: Antifungal activity against Candida dubliniensis Leic952 after 24 hrs by EUCAST test
In short: (§4)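 Yeasts were grown overnight at 30°C in NGY, then inoculated at 10^5 yeasts/ml initial concentration into MOPS-buffered RPMI 1640 with 2% glucose containing aqueous doubling dilutions of drug. Plates were held at 35°C for 24 h. MICs came from triplicate spectrophotometric dose-response data at 50% and 80% growth-reduction endpoints. Trailing meant a >100-fold gap between these endpoints; paradoxical meant regrowth ≥5% above the curve minimum.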

Candida dubliniensis [33] = experiment: Antifungal activity against Candida dubliniensis SCS17154969-1 after 24 hrs by EUCAST test; in short: as §4
Candida dubliniensis [34] = experiment: Antifungal activity against Candida dubliniensis SCS59662 after 24 hrs by CLSI M27-A test; in short: as §3
Candida dubliniensis [35] = experiment: Antifungal activity against Candida dubliniensis SCS59662 after 24 hrs by EUCAST test; in short: as §4
Candida dubliniensis [36] = experiment: Antifungal activity against Candida dubliniensis SCS65875C after 24 hrs by CLSI M27-A test; in short: as §3
Candida dubliniensis [37] = experiment: Antifungal activity against Candida dubliniensis SCS65875C after 24 hrs by EUCAST test; in short: as §4
Candida dubliniensis [38] = experiment: Antifungal activity against Candida dubliniensis FS after 24 hrs by CLSI M27-A test; in short: as §3
Candida dubliniensis [39] = experiment: Antifungal activity against Candida dubliniensis FS after 24 hrs by EUCAST test; in short: as §4
Candida dubliniensis [40] = experiment: Antifungal activity against Candida dubliniensis IK after 24 hrs by CLSI M27-A test; in short: as §3
Candida dubliniensis [41] = experiment: Antifungal activity against Candida dubliniensis J930936 after 24 hrs by CLSI M27-A test; in short: as §3
Candida dubliniensis [42] = experiment: Antifungal activity against Candida dubliniensis KR after 24 hrs by CLSI M27-A test; in short: as §3
Candida dubliniensis [43] = experiment: Antifungal activity against Candida dubliniensis SCSBB417709 after 24 hrs by EUCAST test; in short: as §4
Candida dubliniensis [44] = experiment: Antifungal activity against Candida dubliniensis ST after 24 hrs by CLSI M27-A test; in short: as §3
Candida dubliniensis [45] = experiment: Antifungal activity against Candida dubliniensis ST after 24 hrs by EUCAST test; in short: as §4
Candida parapsilosis [46] = experiment: Antifungal activity against Candida parapsilosis ATCC 22019 after 24 hrs by CLSI M27-A test; conditions: Lodderomyces parapsilosis, ATCC 22019, 24 h; in short: as §3
Candida parapsilosis [47] = experiment: Antifungal activity against Candida parapsilosis ATCC 22019 after 24 hrs by EUCAST test; conditions: Lodderomyces parapsilosis, ATCC 22019, 24 h; in short: as §4

In the case of `CCCCCOc1ccc(-c2ccc(-c3ccc(C(=O)N[C@H]4C[C@@H](O)[C@@H](O)NC(=O)[C@@H]5[C@@H](O)[C@@H](C)CN5C(=O)[C@H]([C@@H](C)O)NC(=O)[C@H]([C@H](O)[C@@H](O)c5ccc(O)cc5)NC(=O)[C@@H]5C[C@@H](O)CN5C(=O)[C@H]([C@@H](C)O)NC4=O)cc3)cc2)cc1` [ANIDULAFUNGIN] ({pTerphenylCO(4''-OnC5H11)}-[Orn(4R-OH,5R-OH)]T[Hyp][hTyr(3S-OH,4S-OH)]T[Pro(3S-OH,4S-Me)]; lactam 1-C), the MIC50 (Candida albicans [1]) is reported as 0.25 µg/mL (≈ 0.219 µM), the MIC50 (Candida albicans [2]) is reported as ≤ 0.032 µg/mL and the MIC50 (Candida albicans [3]) is reported as ≤ 0.032 µg/mL. The MIC50 (Candida albicans [4]) was ≤ 0.032 µg/mL, the MIC50 (Candida albicans [5]) was ≤ 0.032 µg/mL and the MIC50 (Candida albicans [6]) was ≤ 0.032 µg/mL. The MIC50 (Candida albicans [7]) was ≤ 0.032 µg/mL, the MIC50 (Candida albicans [8]) was ≤ 0.032 µg/mL and the MIC50 (Candida albicans [9]) was ≤ 0.032 µg/mL. For the same compound, the MIC50 (Candida albicans [10]) was ≤ 0.032 µg/mL, the MIC50 (Candida albicans [11]) was ≤ 0.032 µg/mL and the MIC50 (Candida albicans [12]) was ≤ 0.032 µg/mL. The MIC50 (Candida albicans [13]) was ≤ 0.032 µg/mL, the MIC50 (Candida albicans [14]) was 0.13 µg/mL (≈ 0.114 µM) and the MIC50 (Candida albicans [15]) was 0.13 µg/mL (≈ 0.114 µM). For the same compound, the MIC50 (Candida albicans [16]) was ≤ 0.032 µg/mL, the MIC50 (Candida albicans [17]) was ≤ 0.032 µg/mL and the MIC50 (Candida albicans [18]) was ≤ 0.032 µg/mL. For the same compound, the MIC50 (Candida albicans [19]) was ≤ 0.032 µg/mL, the MIC50 (Candida albicans [20]) was ≤ 0.032 µg/mL and the MIC50 (Candida albicans [21]) was 0.13 µg/mL (≈ 0.114 µM). For the same compound, the MIC50 (Candida albicans [22]) was 1 µg/mL (≈ 0.877 µM), the MIC50 (Candida albicans [23]) was 1 µg/mL (≈ 0.877 µM) and the MIC50 (Candida albicans [24]) was 0.5 µg/mL (≈ 0.438 µM). For the same compound, the MIC50 (Candida albicans [25]) was 1 µg/mL (≈ 0.877 µM), the MIC50 (Candida albicans [26]) was 0.25 µg/mL (≈ 0.219 µM) and the MIC50 (Candida dubliniensis [27]) was ≤ 0.032 µg/mL. For the same compound, the MIC50 (Candida dubliniensis [28]) was ≤ 0.032 µg/mL, the MIC50 (Candida dubliniensis [29]) was ≤ 0.032 µg/mL and the MIC50 (Candida dubliniensis [30]) was ≤ 0.032 µg/mL. For the same compound, the MIC50 (Candida dubliniensis [31]) was ≤ 0.032 µg/mL, the MIC50 (Candida dubliniensis [32]) was 8 µg/mL (≈ 7.02 µM) and the MIC50 (Candida dubliniensis [33]) was ≤ 0.032 µg/mL. The MIC50 (Candida dubliniensis [34]) was ≤ 0.032 µg/mL, the MIC50 (Candida dubliniensis [35]) was ≤ 0.032 µg/mL and the MIC50 (Candida dubliniensis [36]) was ≤ 0.032 µg/mL. For the same compound, the MIC50 (Candida dubliniensis [37]) was ≤ 0.032 µg/mL, the MIC50 (Candida dubliniensis [38]) was ≤ 0.032 µg/mL and the MIC50 (Candida dubliniensis [39]) was 4 µg/mL (≈ 3.51 µM). For the same compound, the MIC50 (Candida dubliniensis [40]) was ≤ 0.032 µg/mL, the MIC50 (Candida dubliniensis [41]) was ≤ 0.032 µg/mL and the MIC50 (Candida dubliniensis [42]) was ≤ 0.032 µg/mL. The MIC50 (Candida dubliniensis [43]) was ≤ 0.032 µg/mL, the MIC50 (Candida dubliniensis [44]) was ≤ 0.032 µg/mL and the MIC50 (Candida dubliniensis [45]) was ≤ 0.032 µg/mL. It also gave an MIC50 (Candida parapsilosis [46]) of 0.5 µg/mL (≈ 0.438 µM) and an MIC50 (Candida parapsilosis [47]) of 0.5 µg/mL (≈ 0.438 µM).

From ChEMBL document CHEMBL1143838, “Candida albicans and Candida dubliniensis respond differently to echinocandin antifungal agents in vitro” (2007)
